These results are taken from article PMC3557458 (Journal of molecular biology, 2012).

The test system of experiment [1] is Bim and Bad BH3 peptides. The format is binding, human. As to conditions: FP competition, Bim-22 and Bad-22, Ki relative to Bcl-xL. The method in brief: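 His6-tagged Bcl-xL variants (E. coli RP3098, Ni-NTA under native conditions) at 50 nM with 15 nM fluorescein-labelled peptide, which varied by variant, competed against serially diluted unlabelled peptide. Equilibrated ≥3 hr at ~25 °C; anisotropy read in duplicate. Ki values were fitted using direct-binding Kd values, then normalized to averaged parent-protein Ki.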

The target in experiment [2] is RX1, recombinant (human) (UniProt Q07817). The experiment can be described thus: fluorescence polarisation.
Experiment [3] addresses recombinant native Bcl-xL (human) (UniProt Q07817). The experiment can be described thus: fluorescence polarisation. (In general: Fluorescence polarisation rises when a labelled molecule tumbles more slowly, as on binding a larger partner.)
For experiment [4], the target named is RX1 (Homo sapiens, UniProt Q07817, A142G/F105L/F146A/L130I/Q111G/Q125V/S122I/V126A/Y101H). The format is binding. As to conditions: from Ki values of RX1 and Bcl-xL for Bim-22 and Bad-22.
The test system of experiment [5] is fluoresceinated Bim vs. Bad BH3. Kind of experiment: Fluorescence polarization direct binding of fluoresceinated Bim vs. Bad BH3. The arrangement: species or system human. The settings on record: labeled peptide 5 nM, at least 1 hr, ~25 °C.
Experiment [6] addresses recombinant native Bcl-xL (human, UniProt Q07817-1 1-209). The experiment can be described thus: fluorescence polarisation.

Entries after “also recorded” stand apart in the source; their conditions may differ.

recombinant native Bcl-xL, sequence (Q07817 1-209): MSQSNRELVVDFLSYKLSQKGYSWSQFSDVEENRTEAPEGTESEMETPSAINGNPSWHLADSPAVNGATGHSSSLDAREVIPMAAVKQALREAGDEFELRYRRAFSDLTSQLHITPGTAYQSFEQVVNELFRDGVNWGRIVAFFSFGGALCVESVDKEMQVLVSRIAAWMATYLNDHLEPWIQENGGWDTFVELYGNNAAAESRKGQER

As for “A104M: Bcl-xL point mutant A104M (not in RX1)”, the “Bad vs. Bim binding preference of point mutation in the context of Bcl-xL” value (“Bad vs. Bim binding preference” for short) in experiment [1] is reported as “confirmed to be specific”. For A142G: Bcl-xL point mutant A142G, the “Bad vs. Bim binding preference” value in experiment [1] was “preferred binding Bad over Bim”. For orientation: Ki means the equilibrium dissociation constant of an inhibitor or competing ligand from its target. On to Bad-22, Bad BH3 peptide of 22 residues, for which the figures for the Ki in experiment [2] and in experiment [3] were 33 nM and 2 nM, respectively. Turning to Bim-22, Bim BH3 peptide of 22 residues, the Ki in experiment [2] is greater than 50000 nM; in experiment [3] it was 3 nM. Turning to F105L: Bcl-xL point mutant F105L, the “Bad vs. Bim binding preference” value in experiment [1] was “favored Bim binding over Bad”. Still for that read-out and setting: to F146A: Bcl-xL point mutant F146A belongs “did not confer specificity”; to L130I: Bcl-xL point mutant L130I, “shown not to be”; to “S122I: Bcl-xL point mutant, Ser 122 to Ile”, “preferred binding Bad over Bim; also recorded: confirmed to be specific”. As to V126A: Bcl-xL point mutant V126A, in experiment [1], the “Bad vs. Bim binding preference” value is listed as “preferred binding Bad over Bim”.

B1: RX1: Re-designed Bcl-xL variant: Y101H, F105L, Q111G, S122I, Q125V, V126A, L130I, A142G, F146A (protein)
chain: MSQSNRELVVDFLSYKLSQKGYSWSQFSDVEENRTEAPEGTESEMETPSAINGNPSWHLADSPAVNGATGHSSSLDAREVIPMAAVKQALREAGDEFELRHRRALSDLTSGLHITPGTAYQIFEVAVNEIFRDGVNWGRIVGFFSAGGALCVESVDKEMQVLVSRIAAWMATYLNDHLEPWIQENGGWDTFVELYGNNAAAESRKGQER
modifications: left off: His6, end not stated, state not stated
In the case of B1, the “specificity increase for Bad BH3 over Bim BH3 relative to native Bcl-xL” value in experiment [4] is listed as ≥ 1,000 fold. Besides, the “preference for binding Bad over Bim, direct binding” value in experiment [5] is recorded as “strong preference”. In the case of LWAAQRYGRELRRMSDEFVDSFKKGLPR (peptide, UniProt Q92934 104-131, looked up) [Bad-28, recombinant Bad BH3 28-mer peptide], the Ki in experiment [6] is less than 0.1 nM.

For the molecule EQWAREIGAQLRRMADDLNAQYERRRQE [PUMA BH3 peptide], in experiment [6], the Ki is less than 0.1 nM.
